Assay outcomes: PubChem BioAssay, Broad Institute
IDH1 R132H inh – blocks human IDH1 R132H reductase activity. diaphorase/resazurin fluorescence, 60 min. O75874. AID 624101. 0.18% of 70,000 active. inhibition, % at 10 µM; in the data active means inhibition above about 34%; inconclusive means no clear call, values can overlap the other calls; inactive means below about 11%;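 further: 0% = DMSO and 100% = no enzyme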
Target sequence (O75874 whole entry R132H): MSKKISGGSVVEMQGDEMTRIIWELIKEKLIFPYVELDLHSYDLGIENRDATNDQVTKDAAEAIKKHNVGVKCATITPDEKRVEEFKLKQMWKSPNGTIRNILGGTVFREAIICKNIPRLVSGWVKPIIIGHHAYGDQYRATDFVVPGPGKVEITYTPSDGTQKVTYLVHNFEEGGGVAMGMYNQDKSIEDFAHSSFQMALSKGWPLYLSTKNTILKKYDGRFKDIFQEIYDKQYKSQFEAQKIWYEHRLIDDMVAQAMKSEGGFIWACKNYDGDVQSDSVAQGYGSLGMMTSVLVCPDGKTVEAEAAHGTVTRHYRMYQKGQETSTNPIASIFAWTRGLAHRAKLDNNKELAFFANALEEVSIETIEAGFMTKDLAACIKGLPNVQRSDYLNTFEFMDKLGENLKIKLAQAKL
KDM4C inh – blocks human GASC-1 (KDM4C) demethylase activity | Q9H3R0 | GST-KDM4C 2-372, H3K9me3 peptide, LANCE TR-FRET | inhibition, % at 12.5 µM | 0.15% of 96,000 active;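 active means mean replicate inhibition above about 25%, with at least 55% of replicates also reaching it, limit read from the data, passing the limit was not always enough; inconclusive means only one of those two conditions met; inactive means neither condition met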
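System – N-terminal GST-fused human GASC-1 (KDM4C) fragment, residues 2-372 · Input – enzyme final amount 10 nM · Technique – LANCE TR-FRET, Eu antibody, ULight-streptavidin, EDTA, ex 340 nm, em 618/671 nm · Medium – HEPES buffer, pH 7.5, plus ascorbate · Incubation – enzyme reaction 30 min, then detection 60 min, both room temperature · Reagent – H3K9me3 peptide with Fe(II)/2OG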
T cruzi growth-1 – inhibitors of T. cruzi proliferation | T. cruzi beta-gal in NIH3T3, GalScreen luminescence, 90 h | inhibition, % at 8.34 µM | 5.9% of 77,000 active | AID 624255;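 active means mean inhibition above about 93%, with at least 55% of replicates each passing it, limit read from the data, passing the limit was not always enough; inconclusive means only one of those two conditions holds; inactive means neither condition holds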
T cruzi growth-2 – Trypanosoma cruzi proliferation inhibition; T. cruzi beta-gal in NIH3T3, GalScreen luminescence, 90 h; 72% of 5,600 active; shares compounds with T cruzi growth-1; inhibition, % at 8.35 µM;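 active means mean replicate inhibition above about 95% and at least 55% of replicates individually reaching it, limit read from the data; inconclusive means only one of the two criteria is met; inactive means neither criterion is met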
T cruzi growth-3 – blocks T. cruzi growth in NIH3T3 host cells; shares compounds with T cruzi growth-1; T. cruzi beta-gal in NIH3T3, GalScreen luminescence, 90 h; inhibition, % at 2.09 µM; 21% of 5,600 active;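 active means mean inhibition above about 95%, with at least 55% of replicates also reaching it, limit read from the data; inconclusive means meets just one of the two conditions; inactive means meets neither condition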;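 further: plate controls were neutral control median for no effect and positive control median for full effect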
3T3 cytotox – kills mouse NIH/3T3 fibroblasts | shares compounds with T cruzi growth-1 | NIH/3T3 viability, CellTiter-Glo ATP luminescence, 90 h | cytotoxicity (signal decrease), % at 8.35 µM | 14% of 5,600 active;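 active means mean signal decrease across replicates above about 35% based on untreated-well scatter, with enough replicates individually passing, limit read from the data; inconclusive means no rule stated though some were filed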;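 further: 0% = median of neutral control wells and 100% = median of positive control wells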
NIH3T3 tox 2 – cytotoxicity in mouse NIH/3T3 fibroblasts. shares compounds with T cruzi growth-1. NIH/3T3 viability, CellTiter-Glo ATP luminescence, 90 h. inhibition, % at 24.9 µM. 56% of 5,600 active. AID 651744;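 active means mean loss of cell viability signal at or above a set limit, and enough replicates individually reaching it; inconclusive means meets only the mean limit or only the replicate share; inactive means meets neither condition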;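 further: 0% = median of neutral control wells and 100% = median of positive control wells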
Numbers without * were called inactive. Many of the other results were omitted from the sample, so hits are more common in it than they were.

What do the screens show for `COc1ccccc1-c1ccc2c(c1)O[C@@H](CN(C)S(=O)(=O)c1ccc(C)cc1)[C@H](C)CN([C@@H](C)CO)S2(=O)=O`?
KDM4C inh: 1; T cruzi growth-1: 126*; T cruzi growth-2: 100*; T cruzi growth-3: 71; 3T3 cytotox: 24; NIH3T3 tox 2: 46*

How did COc1ccc(S(=O)(=O)N2CCCCN3[C@@H](CO)[C@H](c4ccc(C5=CCCC5)cc4)[C@@H]3C2)cc1 do in these assays?
KDM4C inh: 1; T cruzi growth-1: inconclusive; T cruzi growth-2: 104*; T cruzi growth-3: 88; 3T3 cytotox: 27; NIH3T3 tox 2: 104*

Results for C[C@H]1CN([C@@H](C)CO)S(=O)(=O)c2ccc(C#Cc3ccccn3)cc2O[C@H]1CN(C)Cc1ccc(F)cc1 ?
IDH1 R132H inh: 0; KDM4C inh: -2; T cruzi growth-1: 116*; T cruzi growth-2: 103*; T cruzi growth-3: 76; 3T3 cytotox: 3; NIH3T3 tox 2: 37*

How did O=C(COc1ccc(I)cc1)Nc1cccnc1 do in these assays?
IDH1 R132H inh: 0

What do the screens show for `C[C@@H]1CCCCO[C@H](CN(C)S(=O)(=O)c2cccs2)[C@H](C)CN([C@H](C)CO)C(=O)c2cc(NC(=O)NC3CCCCC3)ccc2O1`?
IDH1 R132H inh: 2; KDM4C inh: -3; T cruzi growth-1: 81

What do the screens show for `C[C@H](O)C#Cc1ccc2c(c1)O[C@@H](CN(C)C(=O)Nc1ccccc1)[C@@H](C)CN([C@H](C)CO)S2(=O)=O`?
T cruzi growth-1: 64

How did O=C(Nc1ccc(F)cc1)N[C@@H]1CC[C@@H](CCNS(=O)(=O)c2cccc(Cl)c2)O[C@@H]1CO do in these assays?
IDH1 R132H inh: 0; KDM4C inh: 1; T cruzi growth-1: -11

What do the screens show for `CC(Oc1ccc(Cl)cc1Cl)C(=O)Nc1nnn(C)n1` (stereo unspecified)?
IDH1 R132H inh: 0

How did CCc1csc(N2[C@H](C#N)[C@@H](c3ccc(-c4ccc(F)cc4)cc3)[C@@H]2CO)n1 do in these assays?
KDM4C inh: -3; T cruzi growth-1: 93

What do the screens show for `O=[N+]([O-])c1ccc(NCCNS(=O)(=O)c2ccc(Cl)cc2)cc1`?
IDH1 R132H inh: 0

How did COc1ccc(CN(C)C[C@@H]2OCCCC[C@H](C)Oc3ccc(NC(=O)Nc4ccc5c(c4)OCO5)cc3C(=O)N([C@H](C)CO)C[C@@H]2C)cc1 do in these assays?
KDM4C inh: 2; T cruzi growth-1: 101*; T cruzi growth-2: 94; T cruzi growth-3: 106*; 3T3 cytotox: 30; NIH3T3 tox 2: 107*

What do the screens show for `C[C@@H]1CCCCO[C@H](CN(C)Cc2ccc(C(F)(F)F)cc2)[C@@H](C)CN([C@@H](C)CO)C(=O)c2cc(NC(=O)C3CCCCC3)ccc2O1`?
IDH1 R132H inh: 3; KDM4C inh: -2; T cruzi growth-1: inconclusive; T cruzi growth-2: 95*; T cruzi growth-3: 108*; 3T3 cytotox: -2; NIH3T3 tox 2: 27*

How did C[C@@H]1CN([C@@H](C)CO)S(=O)(=O)c2ccc(-c3ccccc3)cc2O[C@@H]1CN(C)C(=O)c1ccc2c(c1)OCO2 do in these assays?
IDH1 R132H inh: 0; KDM4C inh: 6

Results for COc1ccccc1NC(=O)c1cnc(Nc2nc3ccccc3s2)nc1C ?
IDH1 R132H inh: 0

Results for CS(=O)(=O)N(CC(=O)Nc1c(F)cccc1F)c1ccc(Br)cc1 ?
IDH1 R132H inh: 1

What do the screens show for `CC(C)CC#Cc1cnc2c(c1)C(=O)N([C@H](C)CO)C[C@@H](C)[C@@H](CN(C)Cc1cccc(F)c1)O2`?
IDH1 R132H inh: -1; KDM4C inh: -1; T cruzi growth-1: inconclusive; T cruzi growth-2: 104*; T cruzi growth-3: 50; 3T3 cytotox: 18; NIH3T3 tox 2: 61*

How did Cc1ccc(-c2nc3cc(NC(=O)COc4ccccc4Cl)ccc3o2)c(C)c1 do in these assays?
IDH1 R132H inh: 0

Results for CC(C)NC(=O)N(C)C[C@H]1Oc2cc(C#Cc3cccc(F)c3)ccc2S(=O)(=O)N([C@@H](C)CO)C[C@@H]1C ?
IDH1 R132H inh: 0; KDM4C inh: -2; T cruzi growth-1: 116*; T cruzi growth-2: 99*; T cruzi growth-3: 59; 3T3 cytotox: 22; NIH3T3 tox 2: 45*

What do the screens show for `c1ccc2c3c([nH]c2c1)[C@H]1C2CCC([C@@H]4CCCN[C@H]24)N1CC3` (stereo partly specified)?
IDH1 R132H inh: 0

What do the screens show for `CCC(=O)N1CCCCN2[C@H](CO)[C@@H](c3ccc(/C=C/c4ccccc4)cc3)[C@H]2C1`?
KDM4C inh: -2; T cruzi growth-1: 91

How did C[C@H](CO)N1C[C@H](C)[C@@H](CN(C)S(=O)(=O)c2cn(C)cn2)Oc2cc(C#Cc3cccc(F)c3)ccc2S1(=O)=O do in these assays?
IDH1 R132H inh: -4; KDM4C inh: -1; T cruzi growth-1: 47

How did C[C@H]1CN([C@@H](C)CO)C(=O)c2cc(/C=C/c3ccccc3)cnc2O[C@@H]1CN(C)S(=O)(=O)c1ccccc1F do in these assays?
IDH1 R132H inh: 0; KDM4C inh: -4; T cruzi growth-1: 126*; T cruzi growth-2: 104*; T cruzi growth-3: 64; 3T3 cytotox: 18; NIH3T3 tox 2: 37*

Results for C[C@@H]1CN([C@@H](C)CO)S(=O)(=O)c2ccc(C3=CCCC3)cc2O[C@@H]1CN(C)C(=O)Cc1ccncc1 ?
KDM4C inh: -1

What do the screens show for `C[C@@H]1CN([C@@H](C)CO)S(=O)(=O)c2ccc(C#CC3CC3)cc2O[C@H]1CN(C)Cc1ccccn1`?
IDH1 R132H inh: 0; KDM4C inh: 2; T cruzi growth-1: inconclusive; T cruzi growth-2: 100*; T cruzi growth-3: 79; 3T3 cytotox: 64*; NIH3T3 tox 2: 72*

What do the screens show for `CCc1csc(N2[C@H](CO)[C@H](c3ccc(-c4cccc(F)c4)cc3)[C@@H]2C#N)n1`?
KDM4C inh: -2; T cruzi growth-1: 73

Results for CC(C)NC(=O)N1[C@H](C#N)[C@H](c2ccc(C#CC3CCCC3)cc2)[C@@H]1CO ?
KDM4C inh: -3
